Experiments:
[1] = target: T1, Mitogen-activated protein kinase 12 (Homo sapiens) (UniProt P53778); assay: Inhibition of p38gamma Lys2 labeling site in human Huh-7 cell lysate at 1 uM by KiNativ Profiling analysis relative to control; assay type: subcellular
T1 sequence (whole entry): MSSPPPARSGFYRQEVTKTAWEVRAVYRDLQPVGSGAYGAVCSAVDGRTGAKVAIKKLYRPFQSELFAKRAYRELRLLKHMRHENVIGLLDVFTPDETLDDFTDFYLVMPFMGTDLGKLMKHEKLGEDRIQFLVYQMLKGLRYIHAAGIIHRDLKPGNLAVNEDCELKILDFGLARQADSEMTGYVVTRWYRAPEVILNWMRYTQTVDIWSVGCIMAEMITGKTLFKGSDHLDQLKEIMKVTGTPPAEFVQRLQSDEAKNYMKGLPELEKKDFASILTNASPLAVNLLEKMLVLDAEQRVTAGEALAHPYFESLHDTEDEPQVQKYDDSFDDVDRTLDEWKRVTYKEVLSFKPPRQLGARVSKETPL

[2] = target: T2, Phosphatidylinositol 4,5-bisphosphate 3-kinase catalytic subunit delta isoform (Homo sapiens) (UniProt O00329); assay: Inhibition of PIK3CD ATP labeling site in human A-375 cells at 0.05 uM by KiNativ Profiling analysis relative to control; assay type: cell-based
T2 sequence (whole entry): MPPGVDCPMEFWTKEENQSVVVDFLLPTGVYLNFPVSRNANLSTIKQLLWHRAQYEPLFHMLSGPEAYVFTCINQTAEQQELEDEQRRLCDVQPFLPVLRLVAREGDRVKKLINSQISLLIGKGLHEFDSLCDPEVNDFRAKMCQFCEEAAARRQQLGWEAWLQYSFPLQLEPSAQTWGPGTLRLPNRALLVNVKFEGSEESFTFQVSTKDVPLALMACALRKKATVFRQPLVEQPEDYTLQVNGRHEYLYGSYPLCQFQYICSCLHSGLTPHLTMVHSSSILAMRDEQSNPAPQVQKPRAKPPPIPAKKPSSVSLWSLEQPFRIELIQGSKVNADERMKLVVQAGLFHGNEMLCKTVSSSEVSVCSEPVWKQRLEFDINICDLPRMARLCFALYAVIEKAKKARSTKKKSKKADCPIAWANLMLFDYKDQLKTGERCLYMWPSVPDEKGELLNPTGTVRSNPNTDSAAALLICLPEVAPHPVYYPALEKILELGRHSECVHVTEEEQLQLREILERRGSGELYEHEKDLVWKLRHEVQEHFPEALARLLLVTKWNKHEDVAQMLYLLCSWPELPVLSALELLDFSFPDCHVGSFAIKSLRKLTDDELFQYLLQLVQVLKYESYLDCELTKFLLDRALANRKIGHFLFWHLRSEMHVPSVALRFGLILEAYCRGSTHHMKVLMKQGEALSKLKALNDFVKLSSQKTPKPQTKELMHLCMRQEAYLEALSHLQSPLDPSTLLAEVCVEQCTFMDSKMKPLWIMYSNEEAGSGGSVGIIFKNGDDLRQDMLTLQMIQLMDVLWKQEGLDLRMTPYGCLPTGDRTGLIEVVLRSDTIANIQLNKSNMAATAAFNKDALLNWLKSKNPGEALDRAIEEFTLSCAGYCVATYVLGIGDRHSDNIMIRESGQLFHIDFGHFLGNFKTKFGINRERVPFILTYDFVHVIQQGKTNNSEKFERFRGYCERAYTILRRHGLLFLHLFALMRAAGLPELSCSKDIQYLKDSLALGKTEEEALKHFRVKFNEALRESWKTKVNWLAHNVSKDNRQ

[3] = target: T3, Acylglycerol kinase, mitochondrial (Homo sapiens) (UniProt Q53H12); assay: Inhibition of AGK ATP labeling site in human A-375 cells at 0.5 uM by KiNativ Profiling analysis relative to control; assay type: cell-based
T3 sequence (whole entry): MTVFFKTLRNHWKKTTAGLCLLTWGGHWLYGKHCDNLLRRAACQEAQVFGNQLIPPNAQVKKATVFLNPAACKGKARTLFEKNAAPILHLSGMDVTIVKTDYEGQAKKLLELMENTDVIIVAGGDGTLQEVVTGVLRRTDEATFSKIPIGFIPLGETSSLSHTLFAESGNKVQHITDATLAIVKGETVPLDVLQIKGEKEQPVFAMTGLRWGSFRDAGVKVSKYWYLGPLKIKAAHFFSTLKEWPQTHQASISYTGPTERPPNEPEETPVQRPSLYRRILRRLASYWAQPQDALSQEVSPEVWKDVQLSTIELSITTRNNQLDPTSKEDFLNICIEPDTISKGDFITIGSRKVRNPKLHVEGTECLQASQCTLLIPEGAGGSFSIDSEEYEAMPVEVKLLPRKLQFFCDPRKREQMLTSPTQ
Summary of the method: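 Live A375 melanoma cells were treated with compound at 5 or 0.5 μM, then lysed. The lysates were labeled with a lysine-reactive ATP or ADP-biotin probe. Kinase protection from probe labeling was measured by KiNativ.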

[4] = target: Tyrosine-protein kinase Fer (Homo sapiens, UniProt P16591); assay: Inhibition of FER Lys1 labeling site harbouring TSVAVKTCKEDLPQELKin human A-375 cells at 5 uM by KiNativ Profiling analysis relative to control; assay type: cell-based
[5] = target: Serine/threonine-protein kinase WNK1 (Homo sapiens) (UniProt Q9H4A3); assay: Inhibition of Wnk1 ATP Loop labeling site in human A-375 cells at 5 uM by KiNativ Profiling analysis relative to control; assay type: cell-based
[6] = target: Mitogen-activated protein kinase 14 (Homo sapiens, UniProt Q16539); assay: Inhibition of p38 alpha in human A-375 cells at 5 uM by KiNativ Profiling analysis relative to control; assay type: cell-based
[7] = target: Serine/threonine-protein kinase Nek6 (Homo sapiens) (UniProt Q9HC98); assay: Inhibition of NEK6 Lys2 labeling site in human A-375 cells at 0.05 uM by KiNativ Profiling analysis relative to control; assay type: cell-based
[8] = target: Dual specificity mitogen-activated protein kinase kinase 2 (Homo sapiens) (UniProt P36507); assay: Inhibition of MAP2K2 Lys2 labeling site in human A-375 cells at 0.05 uM by KiNativ Profiling analysis relative to control; assay type: cell-based
[9] = target: Mitogen-activated protein kinase 10 (Homo sapiens, UniProt P53779); assay: Inhibition of JNK3 Lys2 labeling site in human A-375 cells at 5 uM by KiNativ Profiling analysis relative to control; assay type: cell-based
[10] = target: Mitogen-activated protein kinase kinase kinase kinase 4 (Homo sapiens, UniProt O95819); assay: Inhibition of ZC1/HGK (unknown origin) Lys1 labeling site by KiNativ Profiling analysis
Sequence of Mitogen-activated protein kinase kinase kinase kinase 4 (O95819 whole entry): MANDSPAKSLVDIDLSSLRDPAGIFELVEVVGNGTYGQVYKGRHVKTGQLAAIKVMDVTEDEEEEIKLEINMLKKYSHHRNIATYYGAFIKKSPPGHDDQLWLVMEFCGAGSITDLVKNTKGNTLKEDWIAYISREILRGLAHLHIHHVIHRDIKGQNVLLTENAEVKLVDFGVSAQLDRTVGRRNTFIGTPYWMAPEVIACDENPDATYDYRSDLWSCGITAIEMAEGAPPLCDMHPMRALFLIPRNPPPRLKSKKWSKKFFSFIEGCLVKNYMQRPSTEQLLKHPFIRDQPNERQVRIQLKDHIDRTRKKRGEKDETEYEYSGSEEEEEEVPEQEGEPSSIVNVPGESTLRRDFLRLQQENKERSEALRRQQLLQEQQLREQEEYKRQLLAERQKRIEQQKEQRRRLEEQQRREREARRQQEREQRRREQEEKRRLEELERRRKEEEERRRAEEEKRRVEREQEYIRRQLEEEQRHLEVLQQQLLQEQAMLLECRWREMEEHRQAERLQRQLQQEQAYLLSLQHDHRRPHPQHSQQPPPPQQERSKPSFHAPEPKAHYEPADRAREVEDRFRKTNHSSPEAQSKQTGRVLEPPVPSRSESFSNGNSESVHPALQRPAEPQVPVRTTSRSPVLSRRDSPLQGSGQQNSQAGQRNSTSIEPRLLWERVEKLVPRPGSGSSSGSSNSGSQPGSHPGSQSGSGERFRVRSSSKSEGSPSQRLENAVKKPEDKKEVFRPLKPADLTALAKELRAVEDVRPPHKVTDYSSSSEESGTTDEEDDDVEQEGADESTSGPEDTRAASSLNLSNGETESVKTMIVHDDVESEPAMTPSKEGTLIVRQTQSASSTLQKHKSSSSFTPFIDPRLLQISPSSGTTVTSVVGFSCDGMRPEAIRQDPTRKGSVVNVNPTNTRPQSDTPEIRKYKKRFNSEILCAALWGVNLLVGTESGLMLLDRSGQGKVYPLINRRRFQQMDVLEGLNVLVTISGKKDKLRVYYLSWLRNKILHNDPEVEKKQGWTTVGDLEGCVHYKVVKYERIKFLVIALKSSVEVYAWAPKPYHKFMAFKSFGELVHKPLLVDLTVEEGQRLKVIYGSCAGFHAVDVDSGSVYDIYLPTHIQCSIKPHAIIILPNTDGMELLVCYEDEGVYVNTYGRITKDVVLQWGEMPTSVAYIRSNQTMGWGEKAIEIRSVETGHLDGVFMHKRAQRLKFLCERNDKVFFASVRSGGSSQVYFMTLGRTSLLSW

Sequence of Mitogen-activated protein kinase 10 (P53779 whole entry): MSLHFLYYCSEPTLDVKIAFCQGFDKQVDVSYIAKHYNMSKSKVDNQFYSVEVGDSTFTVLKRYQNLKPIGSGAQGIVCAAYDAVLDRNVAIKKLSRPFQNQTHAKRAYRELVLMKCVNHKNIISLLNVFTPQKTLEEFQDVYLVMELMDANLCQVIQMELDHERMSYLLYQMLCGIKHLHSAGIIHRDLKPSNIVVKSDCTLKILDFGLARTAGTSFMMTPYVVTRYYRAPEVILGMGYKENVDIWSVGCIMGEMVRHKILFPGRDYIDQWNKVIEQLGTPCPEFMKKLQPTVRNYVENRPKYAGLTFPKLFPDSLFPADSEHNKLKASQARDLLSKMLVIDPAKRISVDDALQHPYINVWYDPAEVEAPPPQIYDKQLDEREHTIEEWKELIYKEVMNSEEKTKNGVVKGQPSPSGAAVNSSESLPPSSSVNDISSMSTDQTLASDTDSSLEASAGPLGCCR
Sequence of Serine/threonine-protein kinase WNK1 (Homo sapiens) (Q9H4A3 whole entry, looked up): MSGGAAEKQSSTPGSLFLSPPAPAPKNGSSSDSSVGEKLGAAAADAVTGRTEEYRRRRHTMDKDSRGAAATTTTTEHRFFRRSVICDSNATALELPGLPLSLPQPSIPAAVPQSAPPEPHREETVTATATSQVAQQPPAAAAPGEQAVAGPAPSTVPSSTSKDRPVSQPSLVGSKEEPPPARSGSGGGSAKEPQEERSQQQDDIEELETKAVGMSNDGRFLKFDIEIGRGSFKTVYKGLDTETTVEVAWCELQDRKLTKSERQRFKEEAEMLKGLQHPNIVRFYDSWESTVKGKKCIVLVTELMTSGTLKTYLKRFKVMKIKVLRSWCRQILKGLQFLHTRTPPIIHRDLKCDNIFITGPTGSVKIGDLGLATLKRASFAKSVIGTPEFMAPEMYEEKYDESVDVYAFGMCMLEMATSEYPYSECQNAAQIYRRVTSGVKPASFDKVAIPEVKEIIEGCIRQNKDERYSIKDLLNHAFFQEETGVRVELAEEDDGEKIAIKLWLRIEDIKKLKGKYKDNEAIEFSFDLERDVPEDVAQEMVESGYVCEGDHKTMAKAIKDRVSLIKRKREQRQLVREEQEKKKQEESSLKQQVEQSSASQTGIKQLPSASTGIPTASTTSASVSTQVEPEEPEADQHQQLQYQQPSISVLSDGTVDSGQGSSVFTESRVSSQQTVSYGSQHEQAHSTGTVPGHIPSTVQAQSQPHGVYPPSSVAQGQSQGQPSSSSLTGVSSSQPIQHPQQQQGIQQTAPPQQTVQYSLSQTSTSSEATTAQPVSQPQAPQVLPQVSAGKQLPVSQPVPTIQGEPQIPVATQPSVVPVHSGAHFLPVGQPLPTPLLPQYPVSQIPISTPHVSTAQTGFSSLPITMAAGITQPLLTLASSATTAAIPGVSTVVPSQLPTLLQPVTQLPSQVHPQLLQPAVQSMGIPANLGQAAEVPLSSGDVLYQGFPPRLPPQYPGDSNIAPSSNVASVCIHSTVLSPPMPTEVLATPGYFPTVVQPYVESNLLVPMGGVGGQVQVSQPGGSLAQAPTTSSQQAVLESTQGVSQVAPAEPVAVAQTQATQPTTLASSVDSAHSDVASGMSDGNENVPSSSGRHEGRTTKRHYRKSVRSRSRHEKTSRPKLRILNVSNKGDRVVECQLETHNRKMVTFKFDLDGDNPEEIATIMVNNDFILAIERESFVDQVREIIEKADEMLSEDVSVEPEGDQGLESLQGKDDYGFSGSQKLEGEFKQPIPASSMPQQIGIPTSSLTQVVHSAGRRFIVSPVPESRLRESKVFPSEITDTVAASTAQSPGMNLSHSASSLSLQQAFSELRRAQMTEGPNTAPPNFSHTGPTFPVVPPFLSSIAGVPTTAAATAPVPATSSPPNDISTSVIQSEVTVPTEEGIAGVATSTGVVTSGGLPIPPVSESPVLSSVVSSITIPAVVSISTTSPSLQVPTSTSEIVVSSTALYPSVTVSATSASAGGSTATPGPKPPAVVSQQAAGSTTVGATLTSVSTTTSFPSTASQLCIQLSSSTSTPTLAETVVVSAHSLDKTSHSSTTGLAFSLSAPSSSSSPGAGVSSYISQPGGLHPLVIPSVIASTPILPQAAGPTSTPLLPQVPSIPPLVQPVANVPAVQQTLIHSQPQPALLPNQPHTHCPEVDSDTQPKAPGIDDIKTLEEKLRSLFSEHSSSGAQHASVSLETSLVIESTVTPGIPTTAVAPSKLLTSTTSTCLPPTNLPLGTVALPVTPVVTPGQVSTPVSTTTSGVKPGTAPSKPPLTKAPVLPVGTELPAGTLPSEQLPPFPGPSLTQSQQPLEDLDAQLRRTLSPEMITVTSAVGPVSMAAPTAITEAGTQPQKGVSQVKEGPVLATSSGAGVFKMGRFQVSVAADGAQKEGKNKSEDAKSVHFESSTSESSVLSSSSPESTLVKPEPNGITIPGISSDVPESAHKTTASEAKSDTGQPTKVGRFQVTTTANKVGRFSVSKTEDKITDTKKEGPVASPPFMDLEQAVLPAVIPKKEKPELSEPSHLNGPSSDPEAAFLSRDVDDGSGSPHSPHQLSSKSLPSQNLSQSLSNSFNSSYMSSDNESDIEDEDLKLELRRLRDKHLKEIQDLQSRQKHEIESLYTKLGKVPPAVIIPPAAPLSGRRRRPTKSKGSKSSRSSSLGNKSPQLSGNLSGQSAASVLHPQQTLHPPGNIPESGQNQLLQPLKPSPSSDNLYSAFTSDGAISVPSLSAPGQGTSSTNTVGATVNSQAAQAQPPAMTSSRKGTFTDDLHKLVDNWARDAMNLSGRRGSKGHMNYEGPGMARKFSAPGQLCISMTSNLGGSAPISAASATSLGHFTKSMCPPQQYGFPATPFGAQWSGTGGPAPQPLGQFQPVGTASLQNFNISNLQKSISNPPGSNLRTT
Sequence of Serine/threonine-protein kinase Nek6 (Homo sapiens) (Q9HC98 whole entry): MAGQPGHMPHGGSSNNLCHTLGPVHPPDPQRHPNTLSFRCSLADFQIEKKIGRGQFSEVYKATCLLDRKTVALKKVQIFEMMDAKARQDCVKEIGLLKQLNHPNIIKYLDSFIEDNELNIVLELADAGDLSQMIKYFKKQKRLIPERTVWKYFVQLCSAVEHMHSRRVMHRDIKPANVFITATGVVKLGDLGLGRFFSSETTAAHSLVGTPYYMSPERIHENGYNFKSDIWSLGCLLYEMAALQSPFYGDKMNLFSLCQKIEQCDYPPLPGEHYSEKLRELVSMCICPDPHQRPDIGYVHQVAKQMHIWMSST
Sequence of Mitogen-activated protein kinase 14 (Q16539 whole entry): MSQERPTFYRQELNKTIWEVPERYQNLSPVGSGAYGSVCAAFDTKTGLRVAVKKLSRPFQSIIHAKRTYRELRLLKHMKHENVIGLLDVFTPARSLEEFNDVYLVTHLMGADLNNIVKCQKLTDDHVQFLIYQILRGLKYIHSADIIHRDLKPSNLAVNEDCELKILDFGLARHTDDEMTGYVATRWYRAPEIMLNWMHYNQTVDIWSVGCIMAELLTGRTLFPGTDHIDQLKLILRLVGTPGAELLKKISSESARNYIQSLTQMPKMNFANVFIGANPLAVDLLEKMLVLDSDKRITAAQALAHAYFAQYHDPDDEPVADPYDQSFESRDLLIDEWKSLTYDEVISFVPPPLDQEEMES

| Structure (SMILES) | inhibition [1] [%] | inhibition [2] [%] | inhibition [3] [%] | inhibition [4] [%] | inhibition [5] [%] | inhibition [6] [%] | inhibition [7] [%] | inhibition [8] [%] | inhibition [9] [%] | IC50 [10] [µM] |
| --- | --- | --- | --- | --- | --- | --- | --- | --- | --- | --- |
| CNc1cc(Oc2cc(C(=O)Nc3cc(-n4cnc(C)c4)cc(C(F)(F)F)c3)ccc2C)ncn1 | 5.5 |  |  |  |  |  |  |  |  |  |
| CCN1CCN(Cc2ccc(NC(=O)c3ccc(C)c(Oc4ccnc5[nH]ccc45)c3)cc2C(F)(F)F)CC1 |  | 4.1 | -0.1 | 98.1 | 13.1 | 53.3 | 10.6 | 6.1 | 90.3 | 3.25 |
| CCN1CCN(Cc2ccc(NC(=O)c3ccc(C)c(/C=C/c4cnc5[nH]ccc5c4OC)c3)cc2C(F)(F)F)CC1 |  | 24.3 | 7 | 77.9 | 13.7 | 83.3 | 5.8 | -8.3 | 76.9 | 9.75 |
| CNc1cc(Oc2cc(C(=O)Nc3cc(N4CCN(C)CC4)cc(C(F)(F)F)c3)ccc2C)ncn1 | 12.8 |  |  |  |  |  |  |  |  |  |
